Compound activity as filed in PubChem BioAssay.
Rows were chosen to be rich in hits. Some 4.7% of all compounds tested hit in one or more screens of this group.
IMP-1 inhibitor – IMP-1 metallo-beta-lactamase inhibitors, primary screen, biochemical, epi-absorbance readout, Pseudomonas aeruginosa enzyme | metallo-beta-lactamase IMP-1 (Pseudomonas aeruginosa) | purified IMP-1, nitrocefin hydrolysis, epi-absorbance fluorescence | inhibition, % at 5.6 µM | hit rate 0.45% among 290,000 | AID 1556, 2009;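 active = inhibition above the mean plus 3 SD of all compounds in the same screening run, cut at about 4.5% in these data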;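 also: 0% = IMP-1 with DMSO and 100% = DMSO wells lacking enzyme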
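Assay system: purified recombinant IMP-1 beta-lactamase. Input: IMP-1 0.2 nM before substrate addition. Buffer or medium: Zinc- and detergent-supplemented HEPES buffer, pH 7.1. Schedule: 25 °C, 15 min preincubation, 25 min reaction. Signal: Epi-absorbance fluorescence, 480 nm excitation, 530 nm emission. Evaluation: percent inhibition from optical density relative to buffer-blank wells.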
Jurkat NFkB inh – inhibitors of induced NF-kB luciferase reporter, primary screen, TCR NF-kB activation inhibitor project, cell-based, luminescence, uHTS; Jurkat, PMA/ionomycin-induced NF-kB luciferase reporter; AID 435003, 2010; inhibition, % at 4 µM; hit rate 0.53% among 330,000; in the data active = inhibition above about 50%
697 NFkB inh – inhibitors of PMA/ionomycin-induced NF-kB reporter, 697 cells, primary screen, B-cell NF-kB inhibitor project, cell-based, luminescence, uHTS; 697 B-cell NF-kB luciferase reporter, 16 h; inhibition, % at 4 µM; hit rate 0.33% among 330,000; AID 435022, 2010; in the data active = inhibition above about 35%
aSyn UTR inh – MLPCN primary screen, SNCA 5' untranslated region | alpha-synuclein 5'UTR reporter, inhibitor activity | AID 1813, 2009 | inhibition, % (tested at 7.5 µM) | hit rate 0.82% among 300,000; in the data active = inhibition above about 60%;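 also: H4 neuroglioblastoma cells stably carrying SNCA 5'UTR luciferase fusion; 0% = DMSO wells and 100% = positive control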
Mdm2 MdmX PPI – inhibitors of human Mdm2-MdmX association, primary screen, cell-based, luminescence, split luciferase, SaOS-2, uHTS. Protein Mdm4 (Homo sapiens) + E3 ubiquitin-protein ligase Mdm2 (Homo sapiens), …. SaOS-2 split-luciferase Mdm2/MdmX complementation. inhibition, % at 8 µM. hit rate 3% among 330,000. AID 485346, 2010;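 active = inhibition of at least 50% at 8 µM in the primary screen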
Target sequence (O15151 whole entry, looked up): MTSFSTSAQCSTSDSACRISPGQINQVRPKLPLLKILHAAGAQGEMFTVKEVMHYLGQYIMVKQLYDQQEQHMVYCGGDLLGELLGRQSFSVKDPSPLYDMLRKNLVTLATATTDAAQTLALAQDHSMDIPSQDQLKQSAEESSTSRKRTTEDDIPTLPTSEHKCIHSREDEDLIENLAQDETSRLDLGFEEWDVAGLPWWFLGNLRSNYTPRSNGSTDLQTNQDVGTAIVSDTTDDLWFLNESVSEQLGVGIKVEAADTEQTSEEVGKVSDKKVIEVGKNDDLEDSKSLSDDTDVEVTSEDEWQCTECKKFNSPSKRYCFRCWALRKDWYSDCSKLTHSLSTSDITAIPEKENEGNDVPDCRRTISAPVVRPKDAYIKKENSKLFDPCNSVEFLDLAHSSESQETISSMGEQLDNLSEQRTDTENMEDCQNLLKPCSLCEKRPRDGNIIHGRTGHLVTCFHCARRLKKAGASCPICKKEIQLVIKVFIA
Target sequence (Q00987 whole entry, looked up): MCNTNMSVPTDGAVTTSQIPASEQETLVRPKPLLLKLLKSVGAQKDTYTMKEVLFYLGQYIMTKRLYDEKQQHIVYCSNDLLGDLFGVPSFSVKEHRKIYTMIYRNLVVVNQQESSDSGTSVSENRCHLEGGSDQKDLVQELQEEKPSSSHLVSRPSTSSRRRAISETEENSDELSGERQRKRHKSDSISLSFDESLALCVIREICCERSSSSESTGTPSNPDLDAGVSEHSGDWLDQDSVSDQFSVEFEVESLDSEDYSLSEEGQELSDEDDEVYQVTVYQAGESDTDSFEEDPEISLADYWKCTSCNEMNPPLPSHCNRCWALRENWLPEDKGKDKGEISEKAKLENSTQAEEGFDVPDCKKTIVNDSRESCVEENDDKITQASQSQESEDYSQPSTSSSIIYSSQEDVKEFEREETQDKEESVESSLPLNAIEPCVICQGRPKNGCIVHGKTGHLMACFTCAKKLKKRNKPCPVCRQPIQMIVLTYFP
VIM-2 inh – VIM-2 metallo-beta-lactamase inhibitors, primary screen, biochemical, epi-absorbance readout, Pseudomonas aeruginosa enzyme; purified VIM-2, nitrocefin hydrolysis, epi-absorbance fluorescence; inhibition, % at 5.6 µM; hit rate 0.89% among 290,000; AID 1527, 2009;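 active = inhibition above the mean of all tested compounds plus 3 SD, cutoff set per screening run, cut at about 7.5% in these data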;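 also: red hydrolysis product quenches plate fluorescence so inhibitors raise well fluorescence; 0% = enzyme with DMSO and 100% = DMSO without enzyme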
An asterisk follows results filed as active; · = not tested or not shown; ! = a repeat was not active.

SMILES | IMP-1 inhibitor | Jurkat NFkB inh | 697 NFkB inh | aSyn UTR inh | Mdm2 MdmX PPI | VIM-2 inh
CCN(CC)S(=O)(=O)c1ccc(N2CCOCC2)c(NC(=O)c2cc(-c3ccccn3)nc3ccccc23)c1 | -5 | · | · | 88* | · | -5
Cc1ccc(NC(=O)C2CCN(c3cnccn3)CC2)cc1C | 0 | -5 | 19 | 13 | 3 | -1
CCCCc1c(O)nc(SCC(=O)c2ccccc2)[nH]c1=O | 12* | 8 | 9 | -87 | -7 | 0
CN(C)c1ccc(C(CNS(=O)(=O)c2ccc([N+](=O)[O-])cc2)N2CCOCC2)cc1 (stereo unspecified) | · | 25 | 1 | 5 | 4 | ·
CCC(=O)Nc1nc2ccccc2n1Cc1ccccc1Cl | -4 | 4 | -24 | 72* | 50 | -3
Cc1c(OCC(=O)NCC2CCC(C(=O)O)CC2)ccc2c3c(c(=O)oc12)CCC3 (stereo unspecified) | -4 | 8 | 22 | 2 | 5 | 9.4*
CC(NC(=O)CCc1nnc(-c2ccc(-c3ccccc3)cc2)o1)c1nccs1 (stereo unspecified) | -2 | 2 | 3 | 89* | -24 | -2
O=C(O)c1cccc(N/N=C/c2ccc(OC(F)(F)F)cc2)c1 | -1 | 9 | -216 | 64* | -149 | -1
CC(=O)c1ccc(NC(=O)CN2CCCC2)cc1 | -2 | -39 | -49 | -63 | -28 | -1
CC(Oc1ccc(Cl)cc1Cl)c1nc(-c2ccc(NC(=O)c3cccnc3)cc2)no1 (stereo unspecified) | -5 | 18 | 17 | 92* | 17 | -4
O=C(CCN1C(=O)/C(=C\C=C\c2ccccc2)SC1=S)Nc1ccc(C(=O)O)cc1 | 8.4* | 20 | -42 | -69 | 1 | -1
O=C(COC(=O)c1c2c(nc3ccccc13)CCCC2)Nc1ccc2c(c1)OCO2 | -3 | -2 | -26 | 9 | 41 | -3
O=C(Nc1ccc2oc(-c3ccncc3)nc2c1)c1ccccc1 | -2 | -9 | -19 | -17 | -13 | 0
COC(=O)c1[nH]c2ccc(Cl)cc2c1NC(=O)CCN1CCN(C2CCCCC2)CC1 | 8.0* | -1 | -18 | -10 | 25 | -2
CCc1cc(=O)oc2cc(OCC(=O)NCCCn3ccnc3)ccc12 | -2 | -12 | 5 | 10 | 13 | 11*
O=C(CCN1C(=O)c2ccccc2C1=O)C1=NN[C@@H]2C(=O)N(c3ccc4c(c3)OCCO4)C(=O)[C@H]12 | -3 | 3 | 22 | 19 | 28 | -2
O=C(NCCN1CCN(c2ccccc2)CC1)c1cccn2c(=O)c3ccccc3nc12 | -3 | 8 | 7 | 9 | 41 | 3
c1ccc(-c2ncc(-c3ccn[nH]3)s2)cc1 | -3 | -77 | -124 | -52 | -136 | -2
C[C@@H](C(=O)Nc1nc(-c2ccccn2)cs1)N1C(=O)C2CCCCC2C1=O (stereo partly specified) | 11* | -2 | -20 | 9 | 10 | 2
CCN(CC)c1ccc(/C=C/C(=O)C2C(=O)C=C(C)OC2=O)cc1 (stereo unspecified) | 7.4* | 5 | -52 | -240 | -52 | 7
CCc1nc2ccccc2c(C(=O)O)c1C | 0 | -5 | 19 | -6 | 13 | -3
Cn1c2ccc(F)cc2c2nnc(SCCN3CCCCC3)nc21 | -2 | -19 | -3 | -18 | 5 | 12*
Cn1cccc1C1CCCN1CC(=O)Nc1ccc(C(N)=O)cc1 (stereo unspecified) | · | -12 | 0 | · | 1 | ·
O=C(NC1CCCCC1)C1CCN(S(=O)(=O)c2cccs2)CC1 | 4.8* | -4 | 20 | -2 | 18 | 3
O=C(Nc1ccc(F)c(F)c1)c1ccc(-n2cncn2)c([N+](=O)[O-])c1 | · | 2 | 2 | · | -15 | ·
c1ccc2[nH]c(-c3ccc4c(c3)OCO4)nc2c1 | · | -87 | -189 | 79* | -84 | ·
C#CCOCCOCCOCCNc1nc(N2CCN(C(=O)[C@H](CCCN=C(N)N)n3cc(C(N)[C@@H](C)CC)nn3)CC2)nc(N2CCN(C(=O)[C@H](CCCCN)n3cc([C@@H](N)CC(N)=O)nn3)CC2)n1 (stereo partly specified) | · | 15 | 17 | · | 26 | ·
